This is a sample that favours compounds with a hit; in the whole collection about 1.8% have one here.
mABHD4 FP: ABHD4 inhibitors, primary screen, biochemical, fluorescence polarization, mouse. purified mABHD4, FP-Rh probe fluorescence polarization. (Lyso)-N-acylphosphatidylethanolamine lipase (Mus musculus), Q8VD66. inhibition, % at 8.92 µM. AID 720543, 2013. actives 0.54% (n = 370,000);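 active = inhibition exceeding the mean over every tested compound plus 3 SD, cut at about 30% in these data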
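Assay system: Wild-type mouse ABHD4 protein | Medium: HEPES pH 7.0 buffer, 150 mM NaCl, 0.01% Pluronic F-127 | Incubation: Enzyme–compound pre-incubation 45 min, then probe 60 min, both 25 °C | Technique: Fluorescence polarization with parallel and perpendicular emission, 525/598 nm | Evaluation: % inhibition of FP-Rh probe binding versus controls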
TCR-CD3 inh: inhibitors of human TCR-CD3 interaction, primary screen, biochemical, fluorescence, TAMRA-labeled TCR probe. actives 0.37% (n = 360,000). inhibition, % at 9.4 µM. AID 651800, 2012. T-cell receptor (TCR);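 note: recombinant mutant TCR 2C K166C tagged with TAMRA read by polarization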
SIAE inh: human SIAE inhibitors, primary screen, biochemical, fluorescence polarization, FP-Rh probe, 1536-well HTS; inhibition, % at 9.66 µM; SIAE FP-Rh probe binding; actives 0.69% (n = 370,000);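 active = inhibition above a cutoff: mean of compounds within the control limits plus 3 SD of those, cut at about 17% in these data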
Target sequence (Q9HAT2 whole entry, looked up): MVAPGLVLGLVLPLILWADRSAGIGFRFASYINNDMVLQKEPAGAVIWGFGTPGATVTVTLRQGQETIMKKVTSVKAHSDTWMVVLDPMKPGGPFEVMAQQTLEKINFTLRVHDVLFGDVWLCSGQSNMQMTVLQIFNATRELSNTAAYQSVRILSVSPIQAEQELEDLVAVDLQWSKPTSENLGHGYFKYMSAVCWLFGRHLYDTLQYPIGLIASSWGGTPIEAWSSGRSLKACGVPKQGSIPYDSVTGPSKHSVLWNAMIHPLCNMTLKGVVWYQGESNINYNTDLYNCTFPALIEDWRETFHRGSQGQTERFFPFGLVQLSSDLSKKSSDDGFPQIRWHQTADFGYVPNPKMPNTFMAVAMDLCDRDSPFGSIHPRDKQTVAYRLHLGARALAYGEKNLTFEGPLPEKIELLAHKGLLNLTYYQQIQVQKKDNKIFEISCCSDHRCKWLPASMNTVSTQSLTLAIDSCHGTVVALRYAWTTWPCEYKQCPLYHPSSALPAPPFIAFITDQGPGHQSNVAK
HTRA1 inh: HTRA1 serine protease inhibitors, primary screen, biochemical, fluorescence polarization, HTS. Q92743. recombinant HTRA1, FP-rhodamine activity-based probe. inhibition, % at 5.96 µM. actives 0.5% (n = 340,000); in the data active = inhibition above about 36%
Fam108B inh: mouse Fam108B serine hydrolase inhibitors, primary screen, counter-screen for RBBP9 inhibitor project, biochemical, fluorescence polarization | recombinant Fam108B, FP-Rh probe fluorescence polarization | inhibition, % at 9.51 µM | actives 0.33% (n = 300,000) | AID 1947, 2009;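 active = inhibition above the screen mean inhibition plus 3 SD, computed separately per campaign, cut at about 18% in these data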;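 note: inhibitors lower polarization as less probe binds the enzyme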
PME-1 inh: PME-1 inhibitors via competitive probe labeling, primary screen, biochemical, fluorescence polarization, FP-Rh probe, HTS; recombinant PME-1; inhibition, % at 5.9 µM; actives 0.53% (n = 320,000); AID 2130, 2009;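 active = inhibition above the campaign mean of all compounds plus 3 SD, cut at about 26% in these data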;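 note: competitive labeling of PME-1 active site by serine hydrolase directed probe; inhibitors block probe labeling so polarization falls and inhibition rises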
Fam108b inh conf: mouse Fam108b serine hydrolase inhibitors, confirmation, counter-screen for RBBP9 inhibitor project, biochemical, fluorescence polarization, triplicate; actives 44% (n = 930); shares compounds with Fam108B inh; inhibition, % at 9.51 µM; AID 1978, 2009; recombinant Fam108b, FP-Rh probe fluorescence polarization;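 active = inhibition above a limit from the primary screen, the mean over all compounds plus 3 SD, cut at about 19% in these data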;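 note: inhibitors free the probe so polarization falls as inhibition rises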
Fam108b ABPP HTS: inhibition of mouse Fam108b by HTS hits, late-stage follow-up, biochemical, gel-based ABPP, soluble recombinant form. shares compounds with Fam108B inh. fluorophosphonate probe. inhibition, % at 20 µM. actives 44% (n = 260). AID 588649, 2011; in the data active = inhibition above about 40%
HTRA1 conf: HTRA1 protease inhibitors, retest, confirmation, biochemical, fluorescence polarization; shares compounds with HTRA1 inh; recombinant HTRA1, FP-rhodamine activity-based probe; inhibition, % at 5.96 µM; actives 66% (n = 1,600); AID 540248, 2011;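 active = mean inhibition over three repeats above a set limit taken from the earlier primary screen, cut at about 37% in these data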;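 note: inhibitors block probe binding so polarization drops and inhibition rises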
BSA TAMRA ctr: compounds interfering with TAMRA-BSA probe, counter-screen for TCR-CD3 interaction inhibitor project, biochemical, fluorescence, TAMRA-labeled BSA; shares compounds with TCR-CD3 inh; inhibition, % at 9.4 µM; TAMRA-labeled BSA probe fluorescence counterscreen; actives 10% (n = 1,200); in the data active = inhibition above about 23%
TCR-CD3 inh conf: TCR-CD3 interaction inhibitors, retest, confirmation, biochemical, fluorescence, TAMRA-labeled TCR probe. shares compounds with TCR-CD3 inh. TAMRA-labeled TCR probe fluorescence binding assay. actives 48% (n = 1,200). inhibition, % at 9.4 µM. AID 652036, 2013
ABHD4 confirm: ABHD4 inhibitors, retest, confirmation, biochemical, fluorescence polarization, mouse | shares compounds with mABHD4 FP | purified mABHD4, FP-Rh probe fluorescence polarization | inhibition, % at 8.92 µM | actives 55% (n = 1,800);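 active = mean inhibition across replicates above the hit cutoff set in the primary screen, cut at about 30% in these data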
SIAE confirm: human SIAE inhibitors, retest, confirmation, biochemical, fluorescence polarization, FP-Rh probe, triplicate | shares compounds with SIAE inh | inhibition, % at 9.66 µM | actives 13% (n = 2,300) | SIAE FP-Rh activity-based probe;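 active = mean inhibition of the replicates above the hit cutoff set in the primary screen, cut at about 17% in these data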;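 note: inhibitors lower polarization as more probe stays unbound to SIAE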
Each line names hits and unclear results; the compound was inactive in the other large screens (follow-up assays come after a bar, where shown). Cut-off read from the data, not from the text of the source, unless noted: active = inhibition above about 19%; inactive = the rest.

COc1cccc(-c2ccc3c(c2)C2c4cnnn4-c4ccccc4C(=O)N2CC3)c1 (configuration not stated)	none (no result: HTRA1 inh, Fam108B inh, PME-1 inh)
N#CCCC#N	none (no result: HTRA1 inh, Fam108B inh, PME-1 inh)
CC(=O)c1ccc2c(c1)C1C(Cl)C(Sc3ccccc3[N+](=O)[O-])CC1C(c1ccccc1)N2 (configuration not stated)	SIAE inh 18, Fam108B inh 38, PME-1 inh 70 | Fam108b inh conf inactive
CCOC(=O)[C@]1(C#N)[C@@H]2C=CC(C(C)=O)=CN2[C@@H](C(N)=O)[C@@H]1c1ccsc1	SIAE inh 17.5
CC(C)S(=O)(=O)N1Cc2ccc(Br)cc2-n2nncc2C1	none (no result: HTRA1 inh, Fam108B inh, PME-1 inh)
C[n+]1c2ccccc2nc2ccc(NCCO)cc21	mABHD4 FP 97, TCR-CD3 inh 196, SIAE inh 60, HTRA1 inh 86, Fam108B inh 72, PME-1 inh 71 | Fam108b inh conf 42 | Fam108b ABPP HTS inactive | HTRA1 conf 86 | BSA TAMRA ctr 177 | TCR-CD3 inh conf 139 | ABHD4 confirm 63 | SIAE confirm 68
O=C(c1ccccc1)N1Cc2cc(Br)ccc2-n2nncc2C1	none (no result: HTRA1 inh, Fam108B inh, PME-1 inh)
CNc1ccc2nc3ccccc3[n+](C)c2c1	mABHD4 FP 119, TCR-CD3 inh active, SIAE inh 108, HTRA1 inh 115, Fam108B inh 102, PME-1 inh 116 | Fam108b inh conf 67 | Fam108b ABPP HTS inactive | HTRA1 conf 101 | BSA TAMRA ctr active | TCR-CD3 inh conf 184 | ABHD4 confirm 101 | SIAE confirm 113
Cc1ccc(CN2C(=O)CN=C(c3ccccc3)c3ccccc32)cc1	none
COC(=O)C1=C(c2ccc(OC(F)(F)F)cc2)C[C@@H]2CC[C@H]1N2C(=O)NCc1ccco1	none (no result: HTRA1 inh, Fam108B inh, PME-1 inh)
O=C1C(=O)c2ccccc2-c2ccccc21	Fam108B inh 64, PME-1 inh 37 | Fam108b inh conf 65 | Fam108b ABPP HTS inactive
O=C1C(=O)c2cccc3cccc1c23	none
CN1CC(C(=O)c2cccc(C(F)(F)F)c2)C(c2ccc(Cl)cc2)C1 (configuration not stated)	Fam108B inh 20 | Fam108b inh conf inactive
Cc1nc2c(=O)n(C)c(=O)nc-2n(C)n1	Fam108B inh 66, PME-1 inh 36 | Fam108b inh conf 82 | Fam108b ABPP HTS inactive
C/C(=N\NC(=O)c1ccccc1O)c1c(O)n(Cc2ccccc2)c(=O)[nH]c1=O	TCR-CD3 inh 34, Fam108B inh 21 | Fam108b inh conf 82 | Fam108b ABPP HTS inactive | BSA TAMRA ctr inactive | TCR-CD3 inh conf 37
NC(N)=N/N=C/c1ccc(N(c2ccccc2)c2ccccc2)cc1	mABHD4 FP 42, SIAE inh 22, HTRA1 inh 46, Fam108B inh 19 | Fam108b inh conf 19 | HTRA1 conf 60 | ABHD4 confirm 71 | SIAE confirm 36
COP(=O)(OC)C(C)NC(=O)OCc1ccccc1 (configuration not stated)	none (no result: TCR-CD3 inh, HTRA1 inh, Fam108B inh, PME-1 inh)
O=C1NCN(c2ccccc2)C12CCN(C(c1ccccc1)c1nnnn1Cc1ccccc1)CC2 (configuration not stated)	none (no result: HTRA1 inh, Fam108B inh, PME-1 inh)
CCOC(=O)CC[C@@H]1CC[C@]2(CCCN(Cc3cccnc3)C2)O1	none (no result: TCR-CD3 inh, HTRA1 inh, Fam108B inh, PME-1 inh)
Cc1cccc(C(C)c2cnc[nH]2)c1C (configuration not stated)	none (no result: TCR-CD3 inh, HTRA1 inh, Fam108B inh, PME-1 inh)
O=C1NC(=S)N(c2ccc(F)cc2)C(=O)/C1=C\c1ccoc1	none (no result: mABHD4 FP, TCR-CD3 inh, SIAE inh, Fam108B inh, PME-1 inh)
CCn1nc(-c2ccccc2)nc2c(=O)n(C)c(=O)nc1-2	Fam108B inh 65, PME-1 inh 42 (no result: mABHD4 FP, TCR-CD3 inh, SIAE inh) | Fam108b inh conf 86 | Fam108b ABPP HTS inactive
O=C1NC(=O)C(Sc2ccccc2[N+](=O)[O-])C(=O)N1	none
CN1/C(=C\C=Nc2ccccc2)C(C)(C)c2ccccc21	none
CC1Oc2cc3c(-c4c(O)cc(O)c5c(O)c6c(cc45)OC(C)C(C)C6=O)c(O)cc(O)c3c(O)c2C(=O)C1C (configuration not stated)	HTRA1 inh 66, Fam108B inh 41, PME-1 inh 28 (no result: mABHD4 FP, TCR-CD3 inh, SIAE inh) | Fam108b inh conf 37 | Fam108b ABPP HTS inactive | HTRA1 conf 81
NP(=O)(Oc1ccccc1)Oc1ccccc1	none (no result: Fam108B inh, PME-1 inh)
CC(C)OCCCNC(=O)c1c(N)n(Cc2cccs2)c2nc3ccccc3nc12	Fam108B inh 19 | Fam108b inh conf inactive
COc1ccc(OC)c(N2C(=O)/C(=C/c3ccco3)C(=O)NC2=S)c1	Fam108B inh 82, PME-1 inh 39 (no result: mABHD4 FP, TCR-CD3 inh, SIAE inh, HTRA1 inh) | Fam108b inh conf inactive
COc1ccc(OC)c(N2C(=O)NC(=O)/C(=C/c3ccc([N+](=O)[O-])s3)C2=O)c1	HTRA1 inh 48, Fam108B inh 46 | Fam108b inh conf inactive | HTRA1 conf 43
C/C(=N\NC(=O)c1ccccc1O)c1c(O)n(C2CCCCC2)c(=O)[nH]c1=O	mABHD4 FP 37, Fam108B inh 19 | Fam108b inh conf 21 | ABHD4 confirm 44
O=c1[nH]c(O)c(/C=C2/C=CC(c3cc(Cl)ccc3Cl)=N2)c(=O)[nH]1	Fam108B inh 27 | Fam108b inh conf 20
O=P(OCCCl)(OCCCl)OCCCl	none (no result: HTRA1 inh, Fam108B inh, PME-1 inh)

Assay outcomes as filed in PubChem.
